Values joined by “and” are separate entries in the source; they are usually repeats but may differ in a detail not shown here. Equal entries are not always repeated.
Test system: U2OS
Assay: Multiplex assay against U2OS
Assay type: toxicity, cell-based
Details: human
How it was run: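 Live cells were stained at seeding with Hoechst33342, BioTracker Green Microtubule Cytoskeleton Dye, MitoTracker Red and Annexin V Alexa Fluor 680. Following compound addition, they were imaged on a CQ1 microscope at 37°C and 5% CO2 and gated by CellPathfinder machine learning into Hoechst high-intensity objects or normal cells, with normal cells split into healthy, pyknosed or fragmented nuclei and pyknosed cells into mitotic or apoptotic. Tubulin, mitochondrial-mass and membrane-permeability phenotypes are per cents of healthy-nucleus cells.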

[1] = 12 h, 1 µM, compound concentration 1 uM
[2] = 12 h, 10 µM, compound concentration 10 uM
[3] = 24 h, 1 µM, compound concentration 1 uM
[4] = 24 h, 10 µM, compound concentration 10 uM
[5] = 48 h, 1 µM, compound concentration 1 uM
[6] = 48 h, 10 µM, compound concentration 10 uM

COc1cccc2c1c(NS(=O)(=O)c1ccc(Cl)s1)nn2Cc1cccc(CNC(=O)C(C)(C)O)c1
Population Apoptotic (%) [1]: 86% and 81% | Population Fragmented Nuclei (%) [1]: 23% and 29% | Population Healthy Nuclei (%) [1]: 67% and 64% | Population Hoechst High Intensity Objects (%) [1]: 3% and 6% | Population Membrane Permeable-Phenotype (%) [1]: 4% and 7% | Population Mitochondria Different-Phenotype (%) [1]: 1% and 3% | Population Mitotic Cells (%) [1]: 13% and 18% | Population Normal (%) [1]: 96% and 93% | Population Pyknosed Nuclei (%) [1]: 9% and 5% | Population Tubulin-Different-Phenotype (%) [1]: 1% and 6% | Total Cell Count [1]: 261 and 201 | Population Apoptotic (%) [2]: 76% and 83% | Population Fragmented Nuclei (%) [2]: 26% and 25% | Population Healthy Nuclei (%) [2]: 65% and 70% | Population Hoechst High Intensity Objects (%) [2]: 1% and 5% | Population Membrane Permeable-Phenotype (%) [2]: 6% and 8% | Population Mitochondria Different-Phenotype (%) [2]: 2% and 3% | Population Mitotic Cells (%) [2]: 23% and 16% | Population Normal (%) [2]: 98% and 94% | Population Pyknosed Nuclei (%) [2]: 8% and 4% | Population Tubulin-Different-Phenotype (%) [2]: 4% and 2% | Total Cell Count [2]: 264 and 140 | Population Apoptotic (%) [3]: 96% and 90% | Population Fragmented Nuclei (%) [3]: 20% and 28% | Population Healthy Nuclei (%) [3]: 70% and 66% | Population Hoechst High Intensity Objects (%) [3]: 1% and 5% | Population Membrane Permeable-Phenotype (%) [3]: 5% and 8% | Population Mitochondria Different-Phenotype (%) [3]: 1% and 3% | Population Mitotic Cells (%) [3]: 3% and 9% | Population Normal (%) [3]: 98% and 94% | Population Pyknosed Nuclei (%) [3]: 8% and 4% | Population Tubulin-Different-Phenotype (%) [3]: 3% and 6% | Total Cell Count [3]: 307 and 242 | Population Apoptotic (%) [4]: 90% and 88% | Population Fragmented Nuclei (%) [4]: 25% | Population Healthy Nuclei (%) [4]: 64% and 68% | Population Hoechst High Intensity Objects (%) [4]: 1% and 5% | Population Membrane Permeable-Phenotype (%) [4]: 5% and 8% | Population Mitochondria Different-Phenotype (%) [4]: 3% and 4% | Population Mitotic Cells (%) [4]: 10% and 11% | Population Normal (%) [4]: 98% and 94% | Population Pyknosed Nuclei (%) [4]: 10% and 5% | Population Tubulin-Different-Phenotype (%) [4]: 2% | Total Cell Count [4]: 304 and 167 | Population Apoptotic (%) [5]: 95% and 74% | Population Fragmented Nuclei (%) [5]: 14% and 22% | Population Healthy Nuclei (%) [5]: 76% and 68% | Population Hoechst High Intensity Objects (%) [5]: 1% and 7% | Population Membrane Permeable-Phenotype (%) [5]: 4% and 5% | Population Mitochondria Different-Phenotype (%) [5]: 1% and 4% | Population Normal (%) [5]: 98% and 92% | Population Pyknosed Nuclei (%) [5]: 9% | Population Tubulin-Different-Phenotype (%) [5]: 2% and 5% | Total Cell Count [5]: 463 and 314 | Population Apoptotic (%) [6]: 93% and 100% | Population Fragmented Nuclei (%) [6]: 20% and 22% | Population Healthy Nuclei (%) [6]: 71% | Population Hoechst High Intensity Objects (%) [6]: 2% and 3% | Population Membrane Permeable-Phenotype (%) [6]: 5% | Population Mitochondria Different-Phenotype (%) [6]: 2% and 3% | Population Mitotic Cells (%) [6]: 6% and 0% | Population Normal (%) [6]: 97% and 96% | Population Pyknosed Nuclei (%) [6]: 8% and 5% | Population Tubulin-Different-Phenotype (%) [6]: 3% | Total Cell Count [6]: 413 and 235

OCCCNc1cc(-c2ccnc(Nc3cccc(Cl)c3)n2)ccn1
Population Apoptotic (%) [1]: 88% and 80% | Population Fragmented Nuclei (%) [1]: 38% and 27% | Population Healthy Nuclei (%) [1]: 52% and 51% | Population Hoechst High Intensity Objects (%) [1]: 3% and 5% | Population Membrane Permeable-Phenotype (%) [1]: 8% and 10% | Population Mitotic Cells (%) [1]: 11% and 20% | Population Normal (%) [1]: 97% and 94% | Population Pyknosed Nuclei (%) [1]: 9% and 20% | Population Tubulin-Different-Phenotype (%) [1]: 4% and 5% | Total Cell Count [1]: 200 and 76 | Population Apoptotic (%) [2]: 85% and 91% | Population Fragmented Nuclei (%) [2]: 37% and 24% | Population Healthy Nuclei (%) [2]: 56% and 64% | Population Hoechst High Intensity Objects (%) [2]: 4% and 10% | Population Membrane Permeable-Phenotype (%) [2]: 46% and 47% | Population Mitochondria Different-Phenotype (%) [2]: 36% and 51% | Population Mitotic Cells (%) [2]: 14% and 8% | Population Normal (%) [2]: 95% and 89% | Population Pyknosed Nuclei (%) [2]: 6% and 11% | Population Tubulin-Different-Phenotype (%) [2]: 46% and 61% | Total Cell Count [2]: 237 and 118 | Population Apoptotic (%) [3]: 96% and 94% | Population Fragmented Nuclei (%) [3]: 43% and 40% | Population Healthy Nuclei (%) [3]: 43% and 33% | Population Hoechst High Intensity Objects (%) [3]: 7% | Population Membrane Permeable-Phenotype (%) [3]: 10% and 16% | Population Mitochondria Different-Phenotype (%) [3]: 10% and 25% | Population Mitotic Cells (%) [3]: 4% and 5% | Population Normal (%) [3]: 92% | Population Pyknosed Nuclei (%) [3]: 13% and 25% | Population Tubulin-Different-Phenotype (%) [3]: 6% and 16% | Total Cell Count [3]: 200 and 77 | Population Apoptotic (%) [4]: 88% and 95% | Population Fragmented Nuclei (%) [4]: 37% and 30% | Population Healthy Nuclei (%) [4]: 50% and 49% | Population Hoechst High Intensity Objects (%) [4]: 11% and 12% | Population Membrane Permeable-Phenotype (%) [4]: 34% and 43% | Population Mitochondria Different-Phenotype (%) [4]: 40% and 54% | Population Mitotic Cells (%) [4]: 12% and 4% | Population Normal (%) [4]: 88% and 87% | Population Pyknosed Nuclei (%) [4]: 12% and 20% | Population Tubulin-Different-Phenotype (%) [4]: 37% and 61% | Total Cell Count [4]: 229 and 128 | Population Apoptotic (%) [5]: 95% and 100% | Population Fragmented Nuclei (%) [5]: 56% and 59% | Population Healthy Nuclei (%) [5]: 22% and 11% | Population Hoechst High Intensity Objects (%) [5]: 16% and 12% | Population Membrane Permeable-Phenotype (%) [5]: 30% | Population Mitochondria Different-Phenotype (%) [5]: 14% and 20% | Population Mitotic Cells (%) [5]: 4% and 0% | Population Normal (%) [5]: 83% and 87% | Population Pyknosed Nuclei (%) [5]: 21% and 28% | Population Tubulin-Different-Phenotype (%) [5]: 26% and 10% | Total Cell Count [5]: 227 and 99 | Population Apoptotic (%) [6]: 94% and 96% | Population Fragmented Nuclei (%) [6]: 47% and 50% | Population Healthy Nuclei (%) [6]: 31% and 25% | Population Hoechst High Intensity Objects (%) [6]: 21% and 23% | Population Membrane Permeable-Phenotype (%) [6]: 43% and 65% | Population Mitochondria Different-Phenotype (%) [6]: 45% and 34% | Population Mitotic Cells (%) [6]: 5% and 4% | Population Normal (%) [6]: 78% and 76% | Population Pyknosed Nuclei (%) [6]: 21% and 24% | Population Tubulin-Different-Phenotype (%) [6]: 45% and 65% | Total Cell Count [6]: 223 and 134

From ChEMBL document CHEMBL5724801, “EUbOPEN Chemogenomics Library - Multiplex” (2024)
